Assay [1] deals with Matrix metalloproteinase-9 (Homo sapiens, UniProt P14780). Nature of the assay: Inhibition of recombinant human MMP-9 using Mca-Lys-Pro-Leu-Gly-Leu-Dap(Dnp)-Ala-Arg-NH2 as substrate incubated for 4 hrs measured every 15 secs for 20 mins by fluorimetric assay. In short, it runs like this:
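Pro-MMP-9 was activated with 1 mM APMA for 1 h at 37 °C and used at 1.3 nM final. Inhibitor was incubated with enzyme for 4 h at 25 °C in Tris 50 mM pH 7.5, NaCl 150 mM, CaCl2 10 mM, 0.05% Brij-35, 1% DMSO. Substrate was at 2 µM final, ex 325/em 400 nm, in duplicate. IC50 was obtained from vi/vo = 1/(1+[I]/IC50).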

The target in assay [2] is Disintegrin and metalloproteinase domain-containing protein 17 (Homo sapiens, UniProt P78536). Nature of the assay: Inhibition of recombinant human ADAM-17 using Mca-Lys-Pro-Leu-Gly-Leu-Dap(Dnp)-Ala-Arg-NH2 as substrate incubated for 30 mins measured every 15 secs for 20 mins by fluorimetric assay. The procedure, abridged: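 Enzyme at 5 nM final was preincubated with inhibitor for 30 min at 37 °C in Tris 25 mM pH 9, ZnCl2 25 µM, 0.005% Brij-35. Substrate was at 2 µM final. Fluorescence increase (ex 325/em 400 nm) gave initial rates, in duplicate. IC50 was derived from vi/vo = 1/(1+[I]/IC50).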
Sequence of Disintegrin and metalloproteinase domain-containing protein 17 (P78536 whole entry, the tested form may be a part): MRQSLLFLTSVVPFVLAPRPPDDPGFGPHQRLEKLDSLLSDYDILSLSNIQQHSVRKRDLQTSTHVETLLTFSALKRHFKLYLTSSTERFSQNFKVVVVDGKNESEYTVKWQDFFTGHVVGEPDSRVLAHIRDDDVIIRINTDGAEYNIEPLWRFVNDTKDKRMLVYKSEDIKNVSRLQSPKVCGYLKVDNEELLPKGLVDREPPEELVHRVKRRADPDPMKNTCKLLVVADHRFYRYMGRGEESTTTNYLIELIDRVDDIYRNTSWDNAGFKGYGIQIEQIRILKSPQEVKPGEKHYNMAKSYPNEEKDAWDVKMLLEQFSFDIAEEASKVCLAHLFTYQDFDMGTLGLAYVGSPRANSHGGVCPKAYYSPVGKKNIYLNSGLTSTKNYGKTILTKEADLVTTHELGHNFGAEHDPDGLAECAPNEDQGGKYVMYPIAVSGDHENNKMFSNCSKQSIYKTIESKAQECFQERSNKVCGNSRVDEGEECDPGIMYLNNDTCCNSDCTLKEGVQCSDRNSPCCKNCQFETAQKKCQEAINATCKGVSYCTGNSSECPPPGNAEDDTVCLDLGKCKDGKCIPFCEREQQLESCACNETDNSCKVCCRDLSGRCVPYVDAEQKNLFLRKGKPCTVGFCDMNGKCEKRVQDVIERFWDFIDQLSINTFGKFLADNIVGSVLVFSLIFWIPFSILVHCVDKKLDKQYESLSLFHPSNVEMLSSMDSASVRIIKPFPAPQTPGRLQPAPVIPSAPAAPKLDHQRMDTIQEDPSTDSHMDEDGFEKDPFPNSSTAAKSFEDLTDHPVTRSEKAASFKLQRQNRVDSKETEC

Another assay addresses T1, Interstitial collagenase (Homo sapiens, UniProt P03956).
T1 sequence (P03956 whole entry): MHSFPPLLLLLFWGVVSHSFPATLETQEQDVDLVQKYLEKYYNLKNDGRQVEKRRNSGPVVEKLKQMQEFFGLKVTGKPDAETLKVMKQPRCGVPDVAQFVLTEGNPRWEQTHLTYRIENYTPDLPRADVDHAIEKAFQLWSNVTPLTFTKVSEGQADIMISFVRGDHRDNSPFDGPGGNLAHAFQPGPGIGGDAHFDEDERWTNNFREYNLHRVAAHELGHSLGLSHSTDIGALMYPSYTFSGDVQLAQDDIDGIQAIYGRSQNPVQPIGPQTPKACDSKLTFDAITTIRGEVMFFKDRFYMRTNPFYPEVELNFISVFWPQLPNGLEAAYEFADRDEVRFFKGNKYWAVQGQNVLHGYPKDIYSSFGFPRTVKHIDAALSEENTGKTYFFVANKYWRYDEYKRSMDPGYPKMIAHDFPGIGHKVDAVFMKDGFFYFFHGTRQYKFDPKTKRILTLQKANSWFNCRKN
As to the kind of experiment: Inhibition of recombinant human MMP-1 using Mca-Lys-Pro-Leu-Gly-Leu-Dap(Dnp)-Ala-Arg-NH2 as substrate incubated for 4 hrs measured every 15 secs for 20 mins by fluorimetric assay. In short, it runs like this: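 Pro-MMP-1 was activated with 2 mM APMA for 2 h at 37 °C. Enzyme (2.0 nM final) was incubated with inhibitor in Tris 50 mM pH 7.5, NaCl 150 mM, CaCl2 10 mM, 0.05% Brij-35, 1% DMSO for 4 h at 25 °C. Substrate was added at 2 µM final. Fluorescence (ex 325/em 400 nm) was read for initial rates, in duplicate. IC50 came from vi/vo = 1/(1+[I]/IC50).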

Assay [3] has as its target 72 kDa type IV collagenase (Homo sapiens, UniProt P08253). As to the kind of experiment: Inhibition of recombinant human MMP-2 using Mca-Lys-Pro-Leu-Gly-Leu-Dap(Dnp)-Ala-Arg-NH2 as substrate incubated for 4 hrs measured every 15 secs for 20 mins by fluorimetric assay. The procedure, abridged:
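Pro-MMP-2 was activated with 2 mM APMA for 1 h at 37 °C and used at 0.56 nM final. It was preincubated with inhibitor for 4 h at 25 °C in Tris 50 mM pH 7.5 buffer containing NaCl, CaCl2, Brij-35 and 1% DMSO. Substrate was at 2 µM final, ex 325/em 400 nm, run in duplicate. IC50 was taken from initial-velocity ratios, vi/vo = 1/(1+[I]/IC50).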

The target of assay [4] is Matrix metalloproteinase-14 (Homo sapiens, UniProt P50281). As to the kind of experiment: Inhibition of recombinant human MMP-14 catalytic domain using Mca-Lys-Pro-Leu-Gly-Leu-Dap(Dnp)-Ala-Arg-NH2 as substrate incubated for 4 hrs measured every 15 secs for 20 mins by fluorimetric assay. The procedure, abridged:
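MMP-14 catalytic domain was used at 1.0 nM final with no activation step. It was incubated with inhibitor for 4 h at 25 °C in Tris 50 mM pH 7.5 buffer with NaCl 150 mM, CaCl2 10 mM, 0.05% Brij-35 and 1% DMSO. Substrate was at 2 µM final, ex 325/em 400 nm, duplicate wells. IC50 was fitted by vi/vo = 1/(1+[I]/IC50).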

Here are results for 16 molecules from ChEMBL document CHEMBL2429772, “Selective arylsulfonamide inhibitors of ADAM-17: hit optimization and activity in ovarian cancer cell models” (J Med Chem, 2013).

Some results are limits rather than exact numbers.

Sequence of 72 kDa type IV collagenase (P08253 whole entry): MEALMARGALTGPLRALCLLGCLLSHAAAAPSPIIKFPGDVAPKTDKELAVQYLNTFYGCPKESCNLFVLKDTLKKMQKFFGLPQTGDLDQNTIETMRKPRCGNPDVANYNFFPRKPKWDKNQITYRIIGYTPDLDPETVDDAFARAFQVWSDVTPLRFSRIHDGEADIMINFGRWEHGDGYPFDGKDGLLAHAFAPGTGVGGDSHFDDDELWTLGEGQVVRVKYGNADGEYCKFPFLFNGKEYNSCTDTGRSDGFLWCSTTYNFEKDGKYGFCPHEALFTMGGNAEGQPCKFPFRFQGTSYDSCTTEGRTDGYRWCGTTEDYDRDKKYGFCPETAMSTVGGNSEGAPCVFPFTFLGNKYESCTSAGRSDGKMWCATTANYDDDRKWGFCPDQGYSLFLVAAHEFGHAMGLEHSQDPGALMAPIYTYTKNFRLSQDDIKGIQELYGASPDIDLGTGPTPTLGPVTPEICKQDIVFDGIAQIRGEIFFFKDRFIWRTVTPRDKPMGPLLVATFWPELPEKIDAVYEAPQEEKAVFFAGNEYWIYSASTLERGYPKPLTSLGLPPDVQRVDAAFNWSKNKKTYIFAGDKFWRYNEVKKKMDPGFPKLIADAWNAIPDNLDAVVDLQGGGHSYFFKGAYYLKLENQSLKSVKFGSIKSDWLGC
Sequence of Matrix metalloproteinase-9 (P14780 whole entry): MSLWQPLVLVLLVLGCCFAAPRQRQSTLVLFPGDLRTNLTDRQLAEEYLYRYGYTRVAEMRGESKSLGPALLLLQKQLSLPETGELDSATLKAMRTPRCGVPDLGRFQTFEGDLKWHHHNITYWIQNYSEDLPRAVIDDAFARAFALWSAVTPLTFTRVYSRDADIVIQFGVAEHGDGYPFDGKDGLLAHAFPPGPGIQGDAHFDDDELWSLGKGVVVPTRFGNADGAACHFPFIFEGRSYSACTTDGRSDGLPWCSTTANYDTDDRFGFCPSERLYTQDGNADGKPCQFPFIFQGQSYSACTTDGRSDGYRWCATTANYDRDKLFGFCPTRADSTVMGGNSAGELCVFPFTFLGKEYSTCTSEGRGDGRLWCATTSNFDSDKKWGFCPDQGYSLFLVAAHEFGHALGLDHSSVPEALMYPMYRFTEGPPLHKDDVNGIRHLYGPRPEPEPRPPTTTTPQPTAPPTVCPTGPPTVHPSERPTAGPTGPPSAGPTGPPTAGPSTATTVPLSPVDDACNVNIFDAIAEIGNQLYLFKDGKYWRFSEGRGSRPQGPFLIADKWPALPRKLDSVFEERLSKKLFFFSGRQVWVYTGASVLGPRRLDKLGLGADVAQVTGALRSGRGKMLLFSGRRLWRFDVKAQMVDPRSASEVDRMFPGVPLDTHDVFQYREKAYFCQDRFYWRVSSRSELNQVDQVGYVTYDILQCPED

In the case of `O=C(CNS(=O)(=O)c1ccc(OCc2ccccc2)cc1)NO`, the IC50 was 96 nM in assay [1] and 590 nM in assay [2].
Take `O=C(CNS(=O)(=O)c1ccc(OCc2cccc(Br)c2)cc1)NO`: the IC50 at Interstitial collagenase is over 500 µM; in assay [3], 15 nM; in assay [1], 60 nM; in assay [4], 1600 nM; in assay [2], 104 nM.
For the molecule `O=C(CNS(=O)(=O)c1ccc(OCc2cccc(F)c2)cc1)NO`, the IC50 at Interstitial collagenase is 61 µM; in assay [3] it was 7.8 nM; in assay [1] it was 110 nM; in assay [4] it was 940 nM; in assay [2], 71 nM.
In the case of `O=C(CNS(=O)(=O)c1ccc(OCc2cccc(OC(F)(F)F)c2)cc1)NO`, the IC50 on Interstitial collagenase is over 500 µM; in assay [3], 20 nM; in assay [1], 76 nM; in assay [4], 2900 nM; in assay [2], 280 nM.
Turning to `O=C(CNS(=O)(=O)c1ccc(OCc2cccc(-c3ccccc3)c2)cc1)NO`, the IC50 turned out to be 100 µM on Interstitial collagenase; 41 nM in assay [3]; 920 nM in assay [1]; 1700 nM in assay [4]; 76 nM in assay [2].
As for `O=C(CNS(=O)(=O)c1ccc(OCc2cccc3cccnc23)cc1)NO`, the IC50 is 620 µM on Interstitial collagenase; 670 nM in assay [3]; 29000 nM in assay [1]; 120000 nM in assay [4]; 650 nM in assay [2].
The corresponding values for `O=C(CNS(=O)(=O)c1ccc(OCc2cc(F)cc(F)c2)cc1)NO` are 181 µM, 18 nM, 330 nM, 890 nM and 82 nM.
On to `CN(CC(=O)NO)S(=O)(=O)c1ccc(OCc2cc(Br)cc(Br)c2)cc1`, for which the IC50 at Interstitial collagenase is over 200 µM; in assay [3], 1870 nM; in assay [4] it was 123000 nM; in assay [2], 160 nM.
In the case of `O=C(O)CNS(=O)(=O)c1ccc(OCc2cc(Br)cc(Br)c2)cc1`, the IC50 in assay [3] is 125000 nM; in assay [2] it was over 50000 nM.
`COc1ccc(-c2cc(Br)cc(COc3ccc(S(=O)(=O)NCC(=O)NO)cc3)c2)cc1`: the IC50 at Interstitial collagenase was over 200 µM; in assay [3], 3800 nM; in assay [4], 170000 nM; in assay [2] it was 320 nM.
The matching figures for `O=C(CNS(=O)(=O)c1ccc(OCc2cc(Br)cc(-c3cccnc3)c2)cc1)NO`: over 500 µM, 1050 nM, 21400 nM and 500 nM.
For the molecule `O=C(CNS(=O)(=O)c1ccc(OCc2ccc(Br)cc2)cc1)NO`, the IC50 at Interstitial collagenase came out at 120 µM; in assay [3], 1.2 nM; in assay [1], 1.4 nM; in assay [4] it was 630 nM; in assay [2], 16 nM.
Consider `O=C(CNS(=O)(=O)c1ccc(OCc2ccc(F)cc2)cc1)NO`, for which the IC50 amounted to 32 µM on Interstitial collagenase; 3 nM in assay [3]; 42 nM in assay [1]; 590 nM in assay [4]; 145 nM in assay [2].
Turning to `O=C(CNS(=O)(=O)c1ccc(OCc2ccc(OC(F)(F)F)cc2)cc1)NO`, the IC50 on Interstitial collagenase came to 74 µM; in assay [3], 7.5 nM; in assay [1], 37 nM; in assay [4] it was 7200 nM; in assay [2], 200 nM.
The matching figures for `O=C(CNS(=O)(=O)c1ccc(OCc2ccc(-c3ccccc3)cc2)cc1)NO`: over 500 µM, 48 nM, 690 nM, 72000 nM and 640 nM.
For `CC#CCOc1ccc(S(=O)(=O)NCC(=O)NO)cc1`, the IC50 at Interstitial collagenase is 28 µM; in assay [3] it was 110 nM; in assay [1], 890 nM; in assay [4], 2900 nM; in assay [2], 17 nM.

Broadly, the IC50 is the concentration that gives 50% inhibition.
